Measured values: ChEMBL document CHEMBL1145417, “Cytotoxic clerodane diterpenoids from fruits of Casearia grewiifolia” (J Nat Prod, 2007)
In brackets after ≈: the same amount, converted by molar mass. Activity calls are given as the source filed them. The rule behind the calls is not given here.

Key:
Type in all cases: functional, cell-based
[1] = (§1) Cytotoxicity against human BC1 cells
Summary of the method: (§2)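 Colorimetric cytotoxicity assay following Skehan and co-workers' method. The cells were human KB (epidermoid carcinoma of the mouth), BC1 (breast cancer) and NCI-H187 (small cell lung cancer). Ellipticine and doxorubicin were the reference compounds.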

KB = test: Cytotoxicity against human KB cells; summary of the method: as §2
NCI-H187 = test: Cytotoxicity against human NCI-H187 cells; summary of the method: as §2
BC1 = test: as §1; summary of the method: as §2

Structure (SMILES) | IC50 [1] | IC50 (KB) | IC50 (NCI-H187) | Activity (KB) | Activity (BC1)
COc1cccc2c1C(=O)c1c(O)c3c(c(O)c1C2=O)C[C@@](O)(C(=O)CO)C[C@@H]3O[C@H]1C[C@H](N)[C@H](O)[C@H](C)O1 [DOXORUBICIN] | 0.13 mg/L (≈ 0.239 µM) | 0.23 mg/L (≈ 0.423 µM) | 0.048 mg/L (≈ 0.0883 µM) |  | 
Cc1c2ccncc2c(C)c2c1[nH]c1ccccc12 [ELLIPTECINE] | 0.13 mg/L (≈ 0.528 µM) | 0.67 mg/L (≈ 2.72 µM) |  |  | 
C=C/C(C)=C\C[C@]1(C)[C@H](C)[C@@H](O)[C@H](O)[C@@]23C(=C[C@H](OC(=O)CC(C)C)C[C@@H]12)[C@@H](OC(C)=O)O[C@H]3OC(C)=O [ESCULENTIN B] | 0.17 mg/L (≈ 0.318 µM) |  | 0.68 mg/L (≈ 1.27 µM) | inactive | 
C=C/C(C)=C\C[C@]1(C)[C@H](C)C[C@H](O)[C@@]23C(=C[C@H](OC(=O)CC(C)C)C[C@@H]12)[C@@H](OC(C)=O)O[C@H]3OC(C)=O (relative stereo) [CASEARGREWINS L] |  | 6 mg/L (≈ 11.6 µM) | 0.32 mg/L (≈ 0.617 µM) |  | inactive
C=C/C(C)=C\C[C@]1(C)[C@H](C)C[C@H](O)[C@@]23C(=C[C@H](OC(=O)CCC)C[C@@H]12)[C@@H](OC(C)=O)O[C@H]3OC(C)=O (relative stereo) [CASEARGREWINS F] | 0.2 mg/L (≈ 0.396 µM) |  | 4.72 mg/L (≈ 9.35 µM) | inactive | 
C=C/C(C)=C\C[C@]1(C)[C@H](C)C[C@H](O)[C@@]23C(=C[C@H](OC(=O)CCC)C[C@@H]12)[C@@H](OC)O[C@H]3OC(C)=O (relative stereo) [CASEARGREWINS G] | 3.97 mg/L (≈ 8.33 µM) | 0.67 mg/L (≈ 1.41 µM) | 5.57 mg/L (≈ 11.7 µM) |  | 
C=C/C(C)=C\C[C@]1(C)[C@H](C)[C@@H](O)[C@H](O)[C@@]23C(=C[C@H](OC(=O)CCCCC)C[C@@H]12)[C@@H](OC)O[C@H]3OC(C)=O (relative stereo) [CASEARGREWINS K] | 3.4 mg/L (≈ 6.53 µM) |  | 5.11 mg/L (≈ 9.81 µM) | inactive | 
C=C/C(C)=C\C[C@]1(C)[C@H](C)C[C@H](O)[C@@]23C(=C[C@H](OC(=O)CCCCC)C[C@@H]12)[C@@H](OC(C)=O)O[C@H]3OC(C)=O (relative stereo) [CASEARGREWINS I] | 0.36 mg/L (≈ 0.676 µM) | 3.04 mg/L (≈ 5.71 µM) | 0.33 mg/L (≈ 0.62 µM) |  | 
C=C/C(C)=C\C[C@]1(C)[C@H](C)CC[C@@]23C(=C[C@H](OC(=O)CCCCC)C[C@@H]12)[C@@H](OC(C)=O)O[C@H]3OC(C)=O (relative stereo) [CASEARGREWINS H] | 0.21 mg/L (≈ 0.406 µM) | 0.88 mg/L (≈ 1.7 µM) | 0.54 mg/L (≈ 1.05 µM) |  | 
C=C/C(C)=C\C[C@]1(C)[C@H](C)C[C@H](O)[C@@]23C(=C[C@H](OC(=O)CCCCC)C[C@@H]12)[C@@H](OC)O[C@H]3OC(C)=O (relative stereo) [CASEARGREWINS J] | 0.99 mg/L (≈ 1.96 µM) |  | 1.22 mg/L (≈ 2.42 µM) | inactive | 
C=C/C(C)=C\C[C@]1(C)[C@H](C)CC[C@@]23C(=C[C@H](OC(=O)CCC)C[C@@H]12)[C@@H](OC(C)=O)O[C@H]3OC(C)=O (relative stereo) [CASEARGREWINS E] | 0.91 mg/L (≈ 1.86 µM) | 0.66 mg/L (≈ 1.35 µM) | 0.15 mg/L (≈ 0.307 µM) |  | 
